Experimental data reported in ChEMBL document CHEMBL4513216, “Probing the Open Global Health Chemical Diversity Library for Multistage-Active Starting Points for Next-Generation Antimalarials” (ACS Infect Dis, 2020).

Assay: Toxicity liver stage against HepG2, at 10uM
Type: cell-based
Parameters: test concentration 10 uM, cell line HepG2-A16-CD81EGFP
Conditions: human, HepG2-A16-CD81EGFP cells; read-out: INHIBITION
Summary of the method: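 Uninfected HepG2-A16-CD81EGFP cells, 3 × 10^3 per well, 1536-well, plated on prespotted compound at 10 μM final, parasite-free screening media added to match infected plates; puromycin 10 μM positive, DMSO 0.5% negative; run in parallel with 48 h PbLuc assay at 37 °C, 5% CO2; viability by CellTiter-Glo luminescence, normalized to controls.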

Structure (SMILES)	cytotoxicity at 10 µM [%]
CC1(NC(=O)Cc2csc(-c3cccc(Cl)c3)n2)CCS(=O)(=O)C1 (configuration not stated)	-3.61
CNc1cc(-c2cc(OC)c(OC)c(OC)c2)ncn1	-11.8
CN(C(=O)CCNC(=O)NC1CCCCC1)c1ccccc1	-0.575
Cc1nn(-c2ncccn2)c2c1C(c1cnn(C)c1C)SCC(=O)N2 (configuration not stated)	-46.4
O=C(CCSc1ccccc1)NCC1CCN(Cc2ccsc2)CC1	-6.93
O=C(c1ccccn1)N1CCN(c2ccc(-n3cccc3)nn2)CC1	-13.7
CS(=O)(=O)N1CCOCC2(CCN(C(=O)c3ccco3)CC2)C1	4.29
O=C(COc1ccccc1)N1CCC[C@]2(C[C@@H](OCC3CC3)CO2)C1	-1.69
CC/N=c1\nc(NCC)nc2n1C(O)(Nc1cccc(C)c1C)CS2 (configuration not stated)	11.5
Cc1nn(C)cc1Cn1cc(Cl)c(N)n1	-5.61
CCn1nc(C)c2ncnc(NCC(=O)N3CCOCC3)c21	3.54
O=C1CC(c2ccc(F)c(F)c2)c2snc(C(=O)O)c2N1 (configuration not stated)	6.95
O=C(Cn1cnc2cc3c(cc21)OCCCO3)NC1CCCC1	3.92
CCN(CC)S(=O)(=O)N1CCC(c2c(C(N)=O)sc3ccccc23)C1 (configuration not stated)	1.4
Cc1nc(Nc2nnc(C)s2)cc(C2CCCN2C2CCCC2)n1 (configuration not stated)	-16.7
CC(=O)N1CCC(N2CC(Cc3nccc4ccn(C)c34)C2)CC1	17.7
CC1(C(=O)N2CCOCC2)CN(Cc2ncc[nH]2)CCO1 (configuration not stated)	-11.3
CN(Cc1ccc(F)cc1)CC1(O)CCN(C(=O)c2ccncc2)C1 (configuration not stated)	-2.25
Cc1nc(O)c2nnn(C[C@H]3CCCN3C(=O)c3ccccc3F)c2n1	-20.4
COc1cccc(CNC(=O)c2ccccc2-n2cnc(CN)c2)c1	-17
O=C(N[C@@H]1CN(Cc2ccc3[nH]ccc3c2)C[C@H]1O)c1cscn1	-7.11
O=S(=O)(c1cccc(F)c1)N1CCCCC1c1ccn[nH]1 (configuration not stated)	0.692
Cn1ccc2ccnc(CC3CN(C(=O)C4CCC(F)(F)CC4)C3)c21	-2.78

Structure (SMILES)	cytotoxicity at 10 µM [%]
CC(NC(C)(C)CN)c1ccccc1 (configuration not stated)	2.62
CC(NCCn1cccn1)c1ccccc1F (configuration not stated)	-3.21
NC(=O)CC1CCCN(c2cncc(OCc3ccccc3)n2)C1 (configuration not stated)	17.7
COc1ccc(C(C)NCCc2ccc(NC(C)=O)cc2)cc1F (configuration not stated)	6.75
CC(NC(=O)c1ccc(C(N)=O)cc1)c1cccc(N2CCOC2=O)c1 (configuration not stated)	-2.83
CCC(C)(O)CNC(=O)Nc1ccc(C)cc1Br (configuration not stated)	-9.95
CC(c1cccnc1)N(C)C(=O)NCCOc1ccc(C#N)cc1 (configuration not stated)	-6.17
O=C(NCCc1cccc(Cl)c1)C1CCOCC1	-8.47
COCc1cc(N(C)Cc2ccccn2)nc(C(C)(C)C)n1	12.1
O=C(CNC1CCc2ncnn2C1)N(Cc1cccs1)C1CC1 (configuration not stated)	-3.09
O=C(NCc1nncn1C1CC1)C1(c2cccc(F)c2)CCOCC1	-2.07
Cc1cc(C(=O)NCC2CCCO2)c(C)n1-c1cccnc1 (configuration not stated)	4.95
CCNC(=O)NCc1cnn(-c2ccc(F)cc2F)c1	-6.52
CS(=O)(=O)Nc1cccc(CNC(=O)CCC(=O)c2cccs2)c1	1.73
O=C(CNCC1CCCN1c1cccnn1)NCCc1cccs1 (configuration not stated)	-6.84
CCS(=O)(=O)N(C)C1CCN(C(=O)c2ccc(C)c(C)c2)CC1	-2.76
Cc1ccc(N2CCCC(N(C)Cc3nnc(C4CC4)o3)C2)nn1 (configuration not stated)	6.2
Cc1cn2c(n1)CCC(NC(=O)CNS(C)(=O)=O)C2 (configuration not stated)	-9.84
OC(COc1ccccc1)CN1CCN(c2nccs2)CC1 (configuration not stated)	13.1
CC(C)(C)OC(=O)N1CC(CC(=O)NCc2ccsc2)C1	5.18
Cn1c(CN2CCN(CC3CCCO3)CC2)nc2ccccc21 (configuration not stated)	-25.1
CCC(NCc1ccccc1C)c1ccccc1OCC(=O)NC (configuration not stated)	16.9
CC(NC(N)=O)C(=O)Nc1ccc(OCc2cccc(F)c2)c(F)c1 (configuration not stated)	-12.3

Structure (SMILES)	cytotoxicity at 10 µM [%]
CN(C(=O)Cc1coc(-c2cccs2)n1)C1(C#N)CCC1	6.52
Cc1ccc(-n2cc(C(=O)NCC(C)Cn3cccn3)nn2)cc1 (configuration not stated)	-46.2
COCCC(=O)NCCCOC1CCCc2ccccc21 (configuration not stated)	-6.87
CN(C)c1cc2c(nn1)CCN(C(=O)c1ccc(-n3cccn3)nc1)C2	-1.86
COCCCNC(=O)COc1ccccc1C(F)(F)F	14.7
Cc1cccc(C2(C(=O)NCCCn3cccn3)CC2)c1	-7.66
CCc1csc(C2CCCN(C(=O)c3ccnc(N(C)C)c3)C2)n1 (configuration not stated)	-6.81
Cc1nc(C)c(CNC(=O)NC(c2nnc3n2CCC3)C(C)C)s1 (configuration not stated)	-1.79
O=C(NCC1CC2(CO1)CN(c1ncccn1)C2)C1CCC1 (configuration not stated)	-107
CN(C)C(=O)COC1COC2(CCN(c3ncccn3)CC2)C1 (configuration not stated)	-72.8
C[C@H]1C[C@H]2CN(C(=O)CCOc3ccccc3)CC[C@H]2O1	-69.3
Cc1occc1C(=O)N1CCc2c(COCC3CC3)cncc2C1	-0.799
CN1CCC(c2nnc(CN3CCOCC3)n2C)CC1	-1.16
CC(C)Cc1ncc2c(n1)CN(c1cc(NCCO)nc(N)n1)C2	-2.68
COc1cccc(Cl)c1C(C(=O)O)N1CCC(O)(c2cccnc2)CC1 (configuration not stated)	6.03
CCOc1ccc(CN2CC[C@@](C)(O)[C@@H](Cc3ccccc3)C2)cn1	-2.02
CC(C)[C@@H]1CN(S(=O)(=O)Cc2ccccc2)C[C@H]1C(=O)O	-1.05
COCCc1ncc(-c2c(C#N)c(N)nc3c2CCc2[nH]ccc2-3)cn1	-0.508
CC(C)c1nccn1C(C)C(=O)NC1CCOCC1 (configuration not stated)	-2.07
Cc1nc(N(C)C)nc(-c2cccc(-c3ccn(CCCF)n3)c2)c1C	3.7
CCC[C@@H]1CN(C(=O)c2conc2-c2ccccc2)C[C@H]1N(C)C	2.29
CCc1c(C)sc2ncnc(N3CC[C@@H](N4CCC(O)CC4)[C@H](O)C3)c12	6.96
CN(C)CCn1ccnc1C1CCCN(c2cc(N)ncn2)C1 (configuration not stated)	-7.76

Structure (SMILES)	cytotoxicity at 10 µM [%]
CCC(CO)N(Cc1ccsc1)Cc1c(C)nn(C)c1Cl (configuration not stated)	17.8
CCOCc1nc(CSc2ccncc2)n(C)n1	2.87
Cn1ccnc1C1CCN(CCN2CCOCC2)CC1	4.69
COCCCn1cnnc1CNc1cc(C)nc2ccnn12	-7.79
CCN1CCCC1Cn1ccc2c(OC)c(OC)ccc2c1=O (configuration not stated)	-2.78
CC(=O)c1c(C)nn(CC(=O)N2Cc3cnc(CC(C)C)nc3C2)c1C	3.75
COc1cc(CN2CCCC(Nc3cccc(F)c3)C2)cc(OC)c1O (configuration not stated)	1.66
Cn1c(=O)c2cc(C(=O)NCCOCC(F)(F)F)ccc2n(C)c1=O	-13.9
O=C(CC1CCCC1)N1CCCC(c2n[nH]c3nccnc23)C1 (configuration not stated)	-2.6
OCCn1nccc1C1CCN(CCOc2ccccc2F)CC1	-5.25
CCc1ncc2c(n1)CN(Cc1nc(-c3ccoc3)no1)CC2	1.61
CCCc1n[nH]c(C2CN(C(=O)c3ccc[nH]3)CCO2)n1 (configuration not stated)	-9.29
COc1cc(C(=O)N(Cc2cnn(C)c2)C(C)C)ccc1OC(C)C	-6.02
Cc1ccccc1C1(C(=O)N2CCCC(n3cncn3)C2)CC1 (configuration not stated)	-4.37
c1cnn(CC2CCCN2Cc2cn3ccsc3n2)c1 (configuration not stated)	-10.2
O=C(c1csnn1)N1CCCC(n2cncn2)C1 (configuration not stated)	5.81
COc1ccccc1CNC(=O)N1CCCC(c2nncn2C)C1 (configuration not stated)	-6.51
CC(C)c1noc(C(C)N2CCN(Cc3ccccc3C#N)CC2)n1 (configuration not stated)	-8.13
CC(C)Cc1noc(CN2CCOC(Cn3cncn3)C2)n1 (configuration not stated)	-2.58
CCc1nc(CC(=O)N2CCOCC2c2ncon2)cs1 (configuration not stated)	-2.58
Cc1cnc(CN2CCCC(c3cc(C(N)=O)[nH]n3)C2)o1 (configuration not stated)	-9.14
Cc1ccc(CCN2CCC(N(C)Cc3noc(C4CC4)n3)C2)cc1 (configuration not stated)	-8.31
COc1ccnc(C(=O)N2CCCC(c3noc(C)n3)C2)c1 (configuration not stated)	-4.64

Structure (SMILES)	cytotoxicity at 10 µM [%]
Cc1nn(C)c(N(C)C)c1CNCc1ccccc1CN(C)C	-0.553
FC(F)(F)Cc1noc(CN2CCCC2c2noc(C3CC3)n2)n1 (configuration not stated)	-2.7
Cn1cnnc1C1CCCN(C(=O)c2n[nH]c3ccccc23)C1 (configuration not stated)	0.914
Cc1nn(C)cc1-c1cncn1CCc1ccc2c(c1)OCCO2	11.5
CC(C)N(C)C(=O)C1CCC2(CCNCC2)O1 (configuration not stated)	-129
Cn1ccnc1CNC(=O)c1cncc(C2CCNCC2)n1	1.81
Fc1ccc(C2(CNC3=NCCN3)CCCC2)cc1	12.9
Cc1c[nH]c(C2CCCN(Cc3ccccc3C(=O)O)C2)n1 (configuration not stated)	-3.3
O=C(NCc1ccco1)[C@H]1CC[C@@H]2[C@@H](CCN2C2CCC2)O1	6.47
CNC(=O)CCc1cc(C2CCNCC2)nc(C)n1	-6.41
Cc1nc[nH]c1CN1CCC2(CC1)CC(Nc1ncccn1)CO2 (configuration not stated)	12.2
CCO[C@@H]1CC[C@H]2[C@H]1OCCN2CC1CCOCC1	10.8
CN(C)Cc1cc(=O)n2c(n1)CN(C(=O)Cc1cccs1)CCC2	-2.8
O=C1COC2(CCN(Cc3ccco3)CC2)CN1	-1.49
Cc1noc([C@@H]2C[C@H]3CN(Cc4scnc4C)C[C@H]3O2)n1	-136
CN(C)C(=O)N1Cc2nnn(C)c2C(COCc2cccnc2)C1 (configuration not stated)	10.8
COCCN1C(=O)CC[C@@H]2[C@H]1CCN2Cc1cccc(C#N)c1	-33.1
CCOc1ccc(CN2CCc3nc4ccsc4c(=O)n3CC2)cc1	-6.74
COc1ccc(CN2CCO[C@H]3CN(C4CCCC4)CC[C@H]3C2=O)cc1	-138
CN(C)[C@@H]1CCN(C(=O)c2cccc(C#N)c2)[C@H]1Cc1cnn(C)c1	-72.6
